“Also recorded” adds a separate entry of the source.

The text below walks through data of publication PMC2928052 (Journal of medicinal chemistry, 2010).

For assay [1], the system named is biotinylated HIV-1 FSS RNA. Description: SPR binding kinetics, RNA immobilized on streptavidin-coated CM5 chip. The settings on record: 1X PBS, 5 mM MgCl2, 0.005 % Tween-20, 1:1 global fit to six sensorgrams. In general terms: SPR reads the build-up and loss of mass on a sensor chip optically.
The target in assay [2] is DNA homolog of the HIV-1 FSS (entry 9). The assay is described as follows: Fluorescence titration, Table 1 entry 9. Format: binding. In short, it runs like this: (§1)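 5′-Cy3-labelled oligonucleotide (400 or 500 nM) in 1X PBS pH 7.2 was heated to 65 °C for 4 min, MgCl2 was added, and the sample was cooled slowly to RT. Test compound was titrated in (100 nM–10 μM), with ≥10 min equilibration per addition. Excitation was 550 nm and emission was read at 564.1 nm. Dilution-corrected ΔFU was fit to a 1-site ligand-depletion model, with ≥2 titrations.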

Assay [3] deals with unrelated RNA hairpin (entry 11). Description: Fluorescence titration, Table 1 entry 11. Format: binding. In outline:
as §1

The target of assay [4] is unrelated RNA hairpin (entry 10). Description: Fluorescence titration, Table 1 entry 10. The assay is classed as binding. In outline: as §1
For assay [5], the system named is HIV-1 FSS with single mutation in the loop region (entry 7). Description: Fluorescence titration, Table 1 entry 7. The assay is classed as binding. The settings on record: entry 7, single mutation in the loop region.
The test system of assay [6] is HIV-1 FSS with multiple mutations in the loop region (entry 8). The assay is described as follows: Fluorescence titration, Table 1 entry 8. Format: binding. The settings on record: entry 8, multiple mutations in the loop region.
In assay [7] the target is unrelated RNA hairpin (entry 10). The settings on record: Table 1 entry 10; compound immobilized on chip; previously reported; cited from earlier work.
The target of assay [8] is HIV-1 FSS RNA (upper stem-loop of the HIV-1 frameshift-stimulating RNA). Description: Fluorescence titration of compound into 5′-Cy3-labeled RNA. Format: binding, HIV-1 (group M subtype D). The settings on record: Table 2, average ± standard deviation of 3 replicate titrations.

Turning to `NC[C@@H]1O[C@H](O[C@H]2[C@@H](O)[C@H](O[C@@H]3[C@@H](O)[C@H](N)C[C@H](N)[C@H]3O[C@H]3O[C@H](CN)[C@@H](O)[C@H](O)[C@H]3N)O[C@@H]2CO)[C@H](N)[C@@H](O)[C@@H]1O` [Neomycin, neomycin, reference compound], in assay [1], the “Association rate (kon)” value is recorded as “too rapid to determine accurately” and the “Dissociation rate (koff)” value is “too rapid to determine accurately”.

For the compound (Cys-Pro-Phe)2 (disulfide) [Compound 1], the “Binding constant (KD), Solution” value in assay [2], in assay [3] and in assay [4] was “No saturable binding” in each case. For the same compound, the results for the “reduction in the binding relative to HIV-1 FSS” value in assay [5] and in assay [6] were 2 fold and 4 fold, respectively. Moreover, the “Binding constant (KD), SPR” value in assay [7] was “No binding”. Moreover, the “Association rate (kon)” value in assay [1] stood at 1790 M⁻¹ s⁻¹. In addition, the “Dissociation rate (koff)” value in assay [1] worked out at 0.0141 s⁻¹.

With (Cys-Pro-Phe)2 (disulfide) [Compound 5], the KD entry in assay [8] is reported as “completely ablated binding; also recorded: No Binding”.
